Experiments:
Format in all cases: functional
[1] = tested on: Salmonella typhimurium; assay: Antimicrobial activity against Salmonella enterica subsp. enterica serovar Typhimurium ATCC 14028 assessed as growth inhibition rate at 64.76 mg/l after 72 hr by spectrophotometry; conditions: ATCC 14028, 72 h, read-out: GI
[2] = tested on: Vibrio parahaemolyticus; assay: Antimicrobial activity against Vibrio parahaemolyticus ATCC 33844 assessed as growth inhibition rate at 64.76 mg/l after 72 hr by spectrophotometry; conditions: ATCC 33844, 72 h, read-out: GI
[3] = tested on: Listeria monocytogenes; assay: Antimicrobial activity against Listeria monocytogenes ATCC 19111 assessed as growth inhibition rate at 64.76 mg/l after 72 hr by spectrophotometry; conditions: ATCC 19111, 72 h, read-out: GI
Outline: (§1)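 L. monocytogenes was grown at 30 °C in tryptic soy broth, subcultured for 18 h, and exposed to pure volatile compounds (>95% purity). Growth was followed by Bioscreen C optical density every 24 h for 72 h against a 10% Tween 80 control.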

[4] = tested on: Bacillus cereus; assay: Antimicrobial activity against Bacillus cereus ATCC 11778 assessed as growth inhibition rate at 64.76 mg/l after 72 hr by spectrophotometry; conditions: ATCC 11778, 72 h, read-out: GI
Outline: (§2)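 Pure volatile compounds (purity >95%; one at 90%) were tested against B. cereus ATCC 11778. The strain was grown at 30 °C in nutrient broth for 24 h, then subcultured for 18 h. Optical density was read in a Bioscreen C every 24 h for 72 h, with 10% Tween 80 as the control.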

[5] = tested on: Staphylococcus aureus; assay: Antimicrobial activity against Staphylococcus aureus ATCC 25923 assessed as growth inhibition rate at 64.76 mg/l after 72 hr by spectrophotometry; conditions: ATCC 25923, 72 h, read-out: GI
[6] = tested on: Escherichia coli; assay: Antimicrobial activity against Escherichia coli O157:H7 ATCC 43894 assessed as growth inhibition rate at 64.76 mg/l after 72 hr by spectrophotometry; conditions: O157:H7 ATCC 43894, 72 h, read-out: GI
Outline: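 Authentic volatiles (>95% purity; 2,4-heptadienal 90%) tested against 18 h subcultures. Growth media: E. coli O157:H7 and S. aureus in tryptic soy broth at 37 °C; L. monocytogenes in tryptic soy broth at 30 °C; V. parahaemolyticus in tryptic soy broth + 3% NaCl at 37 °C; S. typhimurium in nutrient broth at 30 °C. Bioscreen C OD every 24 h for 72 h versus 10% Tween 80 control.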

[7] = tested on: Salmonella typhimurium; assay: Antimicrobial activity against Salmonella enterica subsp. enterica serovar Typhimurium ATCC 14028 assessed as growth inhibition rate at 4.64 mg/l after 72 hr by spectrophotometry; conditions: ATCC 14028, 72 h, read-out: GI
Outline: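 Salmonella Typhimurium ATCC 14028 grown in nutrient broth at 30 °C, precultured 24 h, then subcultured 1:100 for 18 h before testing. Single volatile compounds (>95% pure) were added. OD was read every 24 h over 72 h in a Bioscreen C, with 10% Tween 80 as the comparison control.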

[8] = tested on: Listeria monocytogenes; assay: Antimicrobial activity against Listeria monocytogenes ATCC 19111 assessed as growth inhibition rate at 4.64 mg/l after 72 hr by spectrophotometry; conditions: ATCC 19111, 72 h, read-out: GI; outline: as §1
[9] = tested on: Bacillus cereus; assay: Antimicrobial activity against Bacillus cereus ATCC 11778 assessed as growth inhibition rate at 4.64 mg/l after 72 hr by spectrophotometry; conditions: ATCC 11778, 72 h, read-out: GI; outline: as §2
[10] = tested on: Escherichia coli; assay: Antimicrobial activity against Escherichia coli O157:H7 ATCC 43894 assessed as growth inhibition rate at 4.64 mg/l after 72 hr by spectrophotometry; conditions: O157:H7 ATCC 43894, 72 h, read-out: GI
[11] = tested on: Vibrio parahaemolyticus; assay: Antimicrobial activity against Vibrio parahaemolyticus ATCC 33844 assessed as growth inhibition rate at 4.64 mg/l after 72 hr by spectrophotometry; conditions: ATCC 33844, 72 h, read-out: GI
[12] = tested on: Staphylococcus aureus; assay: Antimicrobial activity against Staphylococcus aureus ATCC 25923 assessed as growth inhibition rate at 4.64 mg/l after 72 hr by spectrophotometry; conditions: ATCC 25923, 72 h, read-out: GI

`C/C1=C\CC/C(C)=C/CC(C)(C)/C=C/C1` [ALPHA-HUMULONE] gave an inhibition of growth at 64.76 µg/mL [1] of 6.9%, an inhibition of growth at 64.76 µg/mL [2] of 15.7% and an inhibition of growth at 64.76 µg/mL [3] of 13.9%. For the same compound, the inhibition of growth at 64.76 µg/mL [4] was 40.1%, the inhibition of growth at 64.76 µg/mL [5] was 6.6% and the inhibition of growth at 64.76 µg/mL [6] was 4.6%.
`C[C@@H]1CC[C@@H]2[C@@H]1[C@H]1[C@@H](CC[C@@]2(C)O)C1(C)C` [GLOBULOL] gave an inhibition of growth at 4.64 µg/mL [7] of 0.8%, an inhibition of growth at 4.64 µg/mL [8] of 6.3% and an inhibition of growth at 4.64 µg/mL [9] of 1.9%. It also gave an inhibition of growth at 4.64 µg/mL [10] of 0%, an inhibition of growth at 4.64 µg/mL [11] of 0% and an inhibition of growth at 4.64 µg/mL [12] of 8.3%.
